Consider 30 compounds from ChEMBL document CHEMBL1124343 (J Med Chem, 1989).

The target of the first test is T1, Adrenergic receptor alpha-1 (Rattus norvegicus, UniProt P15823+P23944+P43140).
T1 sequence (P15823 whole entry): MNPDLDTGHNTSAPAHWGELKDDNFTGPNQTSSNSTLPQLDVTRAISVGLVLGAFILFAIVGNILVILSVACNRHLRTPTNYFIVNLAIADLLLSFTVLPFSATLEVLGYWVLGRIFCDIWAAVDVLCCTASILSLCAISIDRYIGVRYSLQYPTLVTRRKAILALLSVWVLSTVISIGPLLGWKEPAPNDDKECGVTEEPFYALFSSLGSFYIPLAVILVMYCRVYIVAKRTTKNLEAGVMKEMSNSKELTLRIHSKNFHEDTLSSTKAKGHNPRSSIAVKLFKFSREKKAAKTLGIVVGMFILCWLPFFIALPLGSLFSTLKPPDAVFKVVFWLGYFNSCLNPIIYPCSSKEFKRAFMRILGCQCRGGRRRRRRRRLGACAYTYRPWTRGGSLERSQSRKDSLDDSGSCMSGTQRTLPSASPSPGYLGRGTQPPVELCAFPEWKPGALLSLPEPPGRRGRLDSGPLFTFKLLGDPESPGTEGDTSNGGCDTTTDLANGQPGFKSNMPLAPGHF
T1 sequence (P23944 whole entry): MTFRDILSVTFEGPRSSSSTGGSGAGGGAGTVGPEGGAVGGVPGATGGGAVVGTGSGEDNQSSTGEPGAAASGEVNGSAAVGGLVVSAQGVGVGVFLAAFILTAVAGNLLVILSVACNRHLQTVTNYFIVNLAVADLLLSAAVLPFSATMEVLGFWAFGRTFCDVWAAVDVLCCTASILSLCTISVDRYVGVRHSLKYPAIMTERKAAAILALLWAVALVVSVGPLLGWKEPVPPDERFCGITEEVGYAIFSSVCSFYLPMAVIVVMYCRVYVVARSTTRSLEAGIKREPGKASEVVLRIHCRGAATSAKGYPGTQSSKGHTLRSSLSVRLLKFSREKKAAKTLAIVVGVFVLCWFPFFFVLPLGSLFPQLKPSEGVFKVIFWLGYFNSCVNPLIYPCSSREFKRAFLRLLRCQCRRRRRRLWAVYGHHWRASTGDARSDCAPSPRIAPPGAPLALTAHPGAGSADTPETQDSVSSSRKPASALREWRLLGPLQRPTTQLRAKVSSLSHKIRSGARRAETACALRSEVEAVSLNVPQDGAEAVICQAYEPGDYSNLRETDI
T1 sequence (P43140 whole entry): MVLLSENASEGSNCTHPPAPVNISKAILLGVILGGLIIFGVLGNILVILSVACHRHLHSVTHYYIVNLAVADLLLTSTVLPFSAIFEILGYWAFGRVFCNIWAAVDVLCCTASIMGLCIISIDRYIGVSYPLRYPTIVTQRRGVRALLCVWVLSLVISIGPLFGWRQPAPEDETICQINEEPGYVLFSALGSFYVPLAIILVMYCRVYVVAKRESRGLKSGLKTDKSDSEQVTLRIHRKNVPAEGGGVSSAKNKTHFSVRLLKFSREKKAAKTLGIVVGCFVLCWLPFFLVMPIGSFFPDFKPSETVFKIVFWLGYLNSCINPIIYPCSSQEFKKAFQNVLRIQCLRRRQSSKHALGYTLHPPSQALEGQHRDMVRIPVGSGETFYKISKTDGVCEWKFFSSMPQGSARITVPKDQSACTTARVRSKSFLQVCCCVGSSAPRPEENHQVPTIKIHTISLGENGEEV
Briefly: Compound is evaluated for its ability to compete with [3H]prazosin for binding to Alpha-1 adrenergic receptor sites on rat cerebral cortical membranes at 10 nM concentration.
Conditions: not given
For the compound `COc1cc2nc(N3CCN(C(=O)C4CC5C=CC4C5)CC3)nc(N)c2cc1OC` (stereo unspecified), the “-Log IC50” value is on record as 8.8. On the same count and under the same terms, next, `COc1cc2nc(N3CCN(C(=O)C4=CC5C=CC4CC5)CC3)nc(N)c2cc1OC` (stereo unspecified): 8.12.

A further test has as its target T1, Adrenergic receptor alpha-1. Briefly: Binding affinity at Alpha-1 adrenergic receptor sites on rat cerebral cortical membranes by [3H]prazosin displacement.
Conditions: not given
Summed up:
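Rat cortex membranes were washed and resuspended in 50 mM Tris pH 7.4 with 10 mM MgCl2, about 200–300 μg protein per tube. […] Nonspecific binding used 10 μM phentolamine. Tubes were run in duplicate, IC50 came from displacement curves, and there were 3–5 experiments or duplicate experiments.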
Take `COc1cc2nc(N3CCN(C(=O)/C=C/c4ccc(Cl)cc4)CC3)nc(N)c2cc1OC`: the “-Log IC50” value came out at 7.9.

`COc1cc2nc(N3CCN(S(=O)(=O)c4ccc(C)cc4)CC3)nc(N)c2cc1OC`: the “-Log IC50” value is 7.94.

As for `COc1cc2nc(N3CCN(C(=O)Nc4ccccc4)CC3)nc(N)c2cc1OC`, the “-Log IC50” value worked out at 7.56. Regarding `COc1cc2nc(N3CCN(C(=O)/C=C/c4cccc(F)c4)CC3)nc(N)c2cc1OC`, the “-Log IC50” value is 7.68. For the compound `COc1cc2nc(N3CCN(/C(S)=N/c4ccc(NC(=S)N5CC5)cc4)CC3)nc(N)c2cc1OC`, the “-Log IC50” value is 7.01. Same read-out and setting: then `COc1cc2nc(N3CCN(C(=O)c4ccc(N=C=S)c(I)c4)CC3)nc(N)c2cc1OC`, with 7.29; and `COc1cc2nc(N3CCN(S(=O)(=O)c4cccs4)CC3)nc(N)c2cc1OC`, with 7.47. With `COc1cc2nc(N3CCN(/C(S)=N/c4ccc(N=[N+]=[N-])cc4)CC3)nc(N)c2cc1OC`, the “-Log IC50” value came to 7.7. Same read-out and setting: next, `COc1cc2nc(N3CCN(C(=O)c4cccc(CCl)c4)CC3)nc(N)c2cc1OC`: 7.93; `COc1cc2nc(N3CCN(C(=O)/C=C/c4ccc(Br)cc4)CC3)nc(N)c2cc1OC`: 7.1; `COc1cc2nc(N3CCN(C(=O)/C=C/C(=O)c4ccccc4)CC3)nc(N)c2cc1OC`: 7.06.

As to `COc1cc2nc(N3CCN(C(=O)COc4ccccc4)CC3)nc(N)c2cc1OC`, the “-Log IC50” value worked out at 7.9.

As for `COc1cc2nc(N3CCN(/C(S)=N/c4ccccc4)CC3)nc(N)c2cc1OC`, the “-Log IC50” value was found to be 11.16. Still for that read-out and setting: next, `COc1cc2nc(N3CCN(C(=O)C4CC4c4ccccc4)CC3)nc(N)c2cc1OC` (stereo unspecified): 9.29. Same read-out and setting: next, `COc1cc2nc(N3CCN(/C(S)=N/C4CCCCC4)CC3)nc(N)c2cc1OC`: 8.27.

Turning to `COc1cc2nc(N3CCN(C(=O)c4ccc5ccccc5c4)CC3)nc(N)c2cc1OC`, the “-Log IC50” value stood at 7.31. The same measure, in the same setting: then `COc1cc2nc(N3CCN(C(=O)CCc4ccccc4)CC3)nc(N)c2cc1OC`, with 8.47.

Another test has the same target. Briefly: Compound is evaluated for its ability to compete with [3H]prazosin for binding to Alpha-1 adrenergic receptor sites on rat cerebral cortical membranes at 1000 nM concentration.
Conditions: not given
`COC(=O)/C=C/C=C/C(=O)N1CCN(c2nc(N)c3cc(OC)c(OC)cc3n2)CC1`: the “-Log IC50” value is reported as 7.41.

A further test has the same target. The test is described as follows: Displacement of [3H]prazosin binding to Alpha-1 adrenergic receptor sites on rat cerebral cortical membranes at 100 nM concentration. The class given is cell membranes, Membrane.
Conditions: not given
In general terms: Displacement assays read how much labelled ligand stays bound in the presence of the test substance.
With `COc1cc2nc(N3CCN(C(=O)/C=C/c4ccccc4)CC3)nc(N)c2cc1OC`, the “-Log IC50” value was 9.16. In the case of `COc1cc2nc(N3CCN(C(=O)/C=C/c4ccc(F)cc4)CC3)nc(N)c2cc1OC`, the “-Log IC50” value is 7.64. On the same count and under the same terms, then `COC(=O)/C=C/C(=O)Nc1ccc(CCCCC(=O)N2CCN(c3nc(N)c4cc(OC)c(OC)cc4n3)CC2)cc1`, with 8.35. Turning to `COc1cc2nc(N3CCN(C(=O)/C=C/c4ccc(NC(=O)CBr)cc4)CC3)nc(N)c2cc1OC`, the “-Log IC50” value was 7.17. Turning to `COc1cc2nc(N3CCN(C(=O)/C=C/c4ccc(N=C=S)cc4)CC3)nc(N)c2cc1OC`, the “-Log IC50” value turned out to be 6.99.

Consider `C/C=C/C=C/C(=O)N1CCN(c2nc(N)c3cc(OC)c(OC)cc3n2)CC1`, for which the “-Log IC50” value came to 8.36. Still for that read-out and setting: next, `COc1cc2nc(N3CCN(C(=O)/C(F)=C/c4ccccc4)CC3)nc(N)c2cc1OC`: 7.4. Regarding `COC(=O)/C=C/C(=O)Nc1ccc(/C=C/C(=O)N2CCN(c3nc(N)c4cc(OC)c(OC)cc4n3)CC2)cc1`, the “-Log IC50” value was determined as 7.53.

For the compound `COc1ccc(/C=C/C(=O)N2CCN(c3nc(N)c4cc(OC)c(OC)cc4n3)CC2)cc1`, the “-Log IC50” value was 8.47.

The target in a further test is Adrenergic receptor alpha-1 (Rattus norvegicus) (UniProt P15823+P23944+P43140). Briefly: Irreversible action of compound towards Alpha-1 adrenergic receptor on rat cerebral cortical membranes was determined at 1000 nM concentration. The class given is cell membranes. As to conditions: Membrane. Put shortly: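 Cortical membranes in Tris/MgCl2 buffer were preincubated 1 h at 30 °C with compound or buffer alone. Isothiocyanates were run in 50 mM phosphate with 1 mM EDTA, pH 7. Membranes were diluted, kept 10 min on ice and washed by four centrifugations. […] Bmax came from Scatchard plots, at least 3 experiments.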
As to `COC(=O)/C=C/C=C/C(=O)N1CCN(c2nc(N)c3cc(OC)c(OC)cc3n2)CC1`, the Decrease in Bmax turned out to be 0%.

The target of a further test is T1, Adrenergic receptor alpha-1. The test is described as follows: Compound is evaluated for its ability to compete with [3H]prazosin for binding to Alpha-1 adrenergic receptor sites on rat cerebral cortical membranes at 100 nM concentration.
Conditions: not given
In the case of `COc1cc2nc(N3CCN(C(=O)C4OC4c4ccccc4)CC3)nc(N)c2cc1OC` (stereo unspecified), the “-Log IC50” value is reported as 7.88.
